Experiment [1] deals with Potassium-transporting ATPase (Sus scrofa, UniProt P19156). In words: Inhibition of purified H+/K+ ATPase at pH 7.4 as released inorganic phosphate from ATP using hog stomach gastric membrane vesicles. In outline:
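Gastric membrane vesicles from hog stomach were prepared by differential and zonal density gradient centrifugation. Activity was read as inorganic phosphate released from ATP at pH 7.4. Protein was measured by the Bradford method against a gammaglobulin standard.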

The target of experiment [2] is Potassium-transporting ATPase alpha chain 1/subunit beta (Oryctolagus cuniculus). In words: Inhibition of H+/K+ ATPase as reduced acid formation in rabbit gastric glands.

Each structure is given as a SMILES string.

Potassium-transporting ATPase, sequence (P19156 whole entry, looked up): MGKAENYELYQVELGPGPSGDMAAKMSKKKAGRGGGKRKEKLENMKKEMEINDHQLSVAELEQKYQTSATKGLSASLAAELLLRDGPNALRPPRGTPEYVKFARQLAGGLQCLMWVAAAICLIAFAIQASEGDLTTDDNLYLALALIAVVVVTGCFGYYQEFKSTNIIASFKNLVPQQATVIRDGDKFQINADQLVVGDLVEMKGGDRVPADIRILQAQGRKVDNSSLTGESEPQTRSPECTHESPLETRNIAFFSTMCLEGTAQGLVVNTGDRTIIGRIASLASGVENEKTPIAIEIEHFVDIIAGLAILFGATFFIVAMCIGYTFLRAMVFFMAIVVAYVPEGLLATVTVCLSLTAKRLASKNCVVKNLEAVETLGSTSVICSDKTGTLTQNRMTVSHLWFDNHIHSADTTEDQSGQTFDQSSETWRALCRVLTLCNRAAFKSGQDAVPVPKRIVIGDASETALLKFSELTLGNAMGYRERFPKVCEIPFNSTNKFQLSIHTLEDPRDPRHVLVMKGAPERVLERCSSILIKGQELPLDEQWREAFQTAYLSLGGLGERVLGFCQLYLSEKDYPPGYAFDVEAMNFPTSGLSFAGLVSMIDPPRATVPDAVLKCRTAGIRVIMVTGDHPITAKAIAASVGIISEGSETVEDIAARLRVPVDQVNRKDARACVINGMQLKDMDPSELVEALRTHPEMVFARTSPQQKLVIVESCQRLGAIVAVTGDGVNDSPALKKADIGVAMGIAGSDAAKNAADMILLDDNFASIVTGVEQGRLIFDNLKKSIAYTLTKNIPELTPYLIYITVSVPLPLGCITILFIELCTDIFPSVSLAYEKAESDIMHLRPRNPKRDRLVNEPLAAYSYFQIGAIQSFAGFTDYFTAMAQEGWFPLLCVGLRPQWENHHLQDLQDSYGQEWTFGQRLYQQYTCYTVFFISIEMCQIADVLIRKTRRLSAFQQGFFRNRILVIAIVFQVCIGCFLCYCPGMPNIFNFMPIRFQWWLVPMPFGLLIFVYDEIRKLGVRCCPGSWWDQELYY

A word on the IC50: it is the concentration that gives 50% inhibition. `Cc1nc2c(OCc3ccccc3)nccn2c1N`: the 50% inhibitory concentration (IC50) in experiment [1] was 178 µM.
For `Cc1nc2c(C/C=C/c3ccccc3)cccn2c1CC#N`, the results for the half-maximal inhibitory concentration (IC50) in experiment [1] and in experiment [2] were 206 µM and 442 µM, respectively.
